What was measured:
Steryl-sulfatase [1] = biological target: T1, Steryl-sulfatase (Homo sapiens, UniProt P08842); assay: Inhibitory activity against Steroid sulfatase expressed in CHO cells; assay type: cell-based
T1 sequence (P08842 whole entry): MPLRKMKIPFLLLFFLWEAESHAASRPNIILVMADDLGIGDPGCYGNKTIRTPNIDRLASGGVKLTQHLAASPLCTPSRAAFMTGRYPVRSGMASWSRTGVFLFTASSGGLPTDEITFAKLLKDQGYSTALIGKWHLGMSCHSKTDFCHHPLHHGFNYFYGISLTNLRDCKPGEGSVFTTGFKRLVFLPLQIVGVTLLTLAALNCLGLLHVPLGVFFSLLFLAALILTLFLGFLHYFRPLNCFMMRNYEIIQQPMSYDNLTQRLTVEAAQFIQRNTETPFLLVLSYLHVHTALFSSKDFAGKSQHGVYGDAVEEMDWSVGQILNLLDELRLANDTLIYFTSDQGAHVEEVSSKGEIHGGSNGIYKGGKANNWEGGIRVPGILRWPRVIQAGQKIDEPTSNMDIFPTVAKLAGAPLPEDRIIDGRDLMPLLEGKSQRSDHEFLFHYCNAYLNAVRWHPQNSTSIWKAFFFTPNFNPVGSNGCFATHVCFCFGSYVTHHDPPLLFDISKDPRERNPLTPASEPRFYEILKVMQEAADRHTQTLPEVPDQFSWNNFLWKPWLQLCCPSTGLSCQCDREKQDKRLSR
Method in brief: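 Intact CHO cells over-expressing recombinant human STS are given 4-MUS as substrate, using the assay variant for reversible inhibitors. STS activity is measured in the presence of inhibitor, and the IC50 is derived.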

Steryl-sulfatase [2] = biological target: T1, Steryl-sulfatase; assay: Inhibitory activity against purified human Steroid sulfatase
Method in brief: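 Homogeneous human STS, purified from recombinant CHO cells, cleaves 4-methylumbelliferyl sulfate (4-MUS). The reaction is followed in a discontinuous fluorimetric assay with and without inhibitor, using a 1 h incubation in the standard format. The IC50 is taken from the inhibition data.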

Steryl-sulfatase [3] = biological target: T1, Steryl-sulfatase; assay: Inhibitory constant against purified human Steroid sulfatase
Method in brief: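 Kinetic study with purified recombinant human STS and 4-MUS substrate in the discontinuous fluorimetric assay. Substrate turnover rates are measured at various inhibitor concentrations and replotted as Hanes diagrams. Kapp/Vapp ratios are plotted against inhibitor concentration, and Ki is read from the abscissa intercept. Pre-incubation and dextran-activated charcoal treatment were used to test reversibility.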

MCF7 = assay: Growth stimulation of estrogen receptor positive MCF-7 human breast cancer cells with compound up to 10 uM; not estrogenic; assay type: functional, cell-based

SMILES	IC50 (Steryl-sulfatase [1]) [µM]	IC50 (Steryl-sulfatase [2]) [µM]	Ki (Steryl-sulfatase [3]) [µM]	Activity (MCF7)
O=C(Cc1ccccc1)OC1CCN(C(=O)NS(=O)(=O)c2ccc(Cl)cc2)CC1	> 30	> 100		
C[C@]12CC[C@@H]3c4ccc(OS(N)(=O)=O)cc4CC[C@H]3[C@@H]1CCC2=O [EMATE]	0.03		0.67	
O=C(Cc1ccccc1)O[C@H]1C[C@H]2CC[C@@H](C1)N2C(=O)NS(=O)(=O)c1ccc(F)cc1	39.2	50		
N#CC1(OC(=O)Cc2ccccc2)CCN(C(=O)NS(=O)(=O)c2ccc(Cl)cc2)CC1	24.5	13		
O=C(Cc1ccccc1)O[C@H]1C[C@H]2CC[C@@H](C1)N2C(=O)NS(=O)(=O)c1cc(C(F)(F)F)cc(C(F)(F)F)c1	1.89	0.084	0.076	
O=C(Cc1ccccc1)O[C@H]1C[C@H]2CC[C@@H](C1)N2C(=O)NS(=O)(=O)c1ccccc1	> 30	> 100		
O=C(Cc1ccccc1)O[C@H]1C[C@H]2CC[C@@H](C1)N2C(=O)NS(=O)(=O)c1ccc(Br)cc1	6.15		1.85	
O=C(Cc1ccccc1)O[C@H]1C[C@H]2CC[C@@H](C1)N2C(=O)NS(=O)(=O)c1ccc(C(F)(F)F)cc1	7.47		0.53	
O=C(Cc1ccccc1)O[C@H]1C[C@H]2CC[C@@H](C1)N2C(=O)NC(=O)c1ccc(Cl)cc1	10.4		5.8	
O=C(Cc1ccccc1)O[C@H]1C[C@H]2CC[C@@H](C1)N2C(=O)NS(=O)(=O)c1ccc(Cl)cc1	6.72		2.4	
Cc1ccc(S(=O)(=O)NC(=O)N2[C@@H]3CC[C@H]2C[C@@H](OC(=O)Cc2ccccc2)C3)cc1	37.1	16.6		
O=C(NN1[C@@H]2CC[C@H]1C[C@@H](OC(=O)Cc1ccccc1)C2)NS(=O)(=O)c1ccc(Cl)cc1	3.84		0.89	not estrogenic
O=C(Cc1ccccc1)O[C@H]1C[C@H]2CC[C@@H](C1)N2C(=O)CS(=O)(=O)c1ccc(Cl)cc1	4.32	6.2		
